Most compounds without a hit are left out; they make up all but 2.2% or so of the library.
NF-kB expr up: activators of NF-kB expression in neurons, primary screen, cell-based, HTS. human neuronal cells, NF-kB reporter expression; hits give high values. actives 1.6% (n = 190,000). fold change at 12.5 µM. AID 1239, 2008; in the data active = fold change above about 3.3
FLuc stim CS: FLuc activators, initial screening, artefact control for FLuc-dependent activation tests, biochemical, ATPlite luminescence; Luciferin 4-monooxygenase (Photinus pyralis), P08659; ATPlite luciferase biochemical, 10 min; 0 = ATP-free wells, 1 = DMSO control; activation factor at 10 µM; 200,000 tested, under 10 active;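 active = luciferase activation factor, scaled between plate controls, of at least 2 with compound at 10 µM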
Target sequence (P08659 whole entry, looked up): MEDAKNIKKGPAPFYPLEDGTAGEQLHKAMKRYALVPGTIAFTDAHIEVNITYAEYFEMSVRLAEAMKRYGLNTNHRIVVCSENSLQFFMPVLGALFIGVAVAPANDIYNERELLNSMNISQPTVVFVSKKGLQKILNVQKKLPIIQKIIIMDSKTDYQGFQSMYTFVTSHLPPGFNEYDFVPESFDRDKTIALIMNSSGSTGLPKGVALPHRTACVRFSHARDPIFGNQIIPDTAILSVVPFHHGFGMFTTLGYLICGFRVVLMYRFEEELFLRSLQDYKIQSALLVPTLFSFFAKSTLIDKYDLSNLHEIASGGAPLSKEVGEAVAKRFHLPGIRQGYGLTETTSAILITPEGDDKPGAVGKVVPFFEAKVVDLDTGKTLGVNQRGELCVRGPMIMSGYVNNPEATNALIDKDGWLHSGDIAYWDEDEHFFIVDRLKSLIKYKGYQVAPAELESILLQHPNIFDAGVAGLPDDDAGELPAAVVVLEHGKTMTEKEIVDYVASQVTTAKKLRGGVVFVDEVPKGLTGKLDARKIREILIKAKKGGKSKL
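Assay system: Luciferase/luciferin detection reagent, cell-free biochemical luciferase assay / Also added: ATP substrate / Schedule: 10 min at ambient temperature / Measured by: luminescence measurement of luciferase light output / Benchmarks: low control with PBS replacing ATP, high control enzyme plus ATP without compound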
FLuc inh counter: firefly luciferase enzyme inhibitors, primary screen, artefact control for luciferase-based inhibitor screens, biochemical, luminescence, ATPLite; inhibition, % at 10 µM; 10 min; actives 1.5% (n = 200,000); AID 1006, 2008;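 active = inhibition above about 50% when tested at 10 µM, limit read from the data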
PPC-1+TRAIL kill: compounds killing PPC-1 cancer cells with TRAIL present, primary screen, TRAIL potentiator project, ATPLite luminescence, uHTS; cell killing (% activity), % at 4 µM or 5 µM; PPC-1 cells + TRAIL, ATPLite viability luminescence; actives 0.41% (n = 220,000);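 active = cell killing above 50% in the first pass at 4 µM, then a duplicate retest at 5 µM averaging 50% or more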;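 also: plate controls were cells with TRAIL plus DMSO for no effect and medium-only wells lacking cells for full effect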
C8 TRAIL sens: viability loss with TRAIL in NB7+C8 cells, primary screen, TRAIL sensitizer project, cell-based, ATPlite luminescence. inhibition (viability loss, TRAIL sensitization), % at 10 µM. actives 1% (n = 360,000). AID 624354, 2012;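 active = compounds causing at least 50% loss of cell viability in the single-dose screen, relative to plate controls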
APP 5'UTR act: activators of APP 5'UTR luciferase reporter, primary screen, SH-SY5Y cells; SH-SY5Y APP 5'UTR luciferase reporter, luminescence; zero percent = DMSO vehicle wells; activation, % at 2 µM; actives 1% (n = 190,000);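 active = activation above a set limit, based on mean plus 3 SD of controls, cut at about 140% in these data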
PPC1 cytotox: cytotoxicity in PPC-1 cells, confirmation, cytotoxicity control for TRAIL apoptosis potentiator project, cell-based, ATP content luminescence. shares compounds with PPC-1+TRAIL kill. PPC-1 viability, ATPlite luminescence, overnight. cytotoxicity, % at 5 µM. actives 50% (n = 1,200);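 active = reconfirmed compounds whose average cytotoxicity reaches 50% or more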;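 also: 0% = DMSO-treated cells and 100% = wells holding medium but no cells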
* = called active by the depositor.

CS/C(Nc1cc(Cl)ccc1Cl)=C(/C#N)C(=O)c1ccco1 was read as PPC-1+TRAIL kill 21, C8 TRAIL sens 76* and PPC1 cytotox 23.
CCOC(=O)N1CCC(n2c(=S)[nH]c3ccccc3c2=O)CC1 was read as NF-kB expr up 1.1, FLuc stim CS 1.1, FLuc inh counter -8, PPC-1+TRAIL kill -5, C8 TRAIL sens -3 and PPC1 cytotox -18.
`Brc1cc2c(cc1/C=N/Nc1nc3ccccc3s1)OCO2` gave NF-kB expr up 1.7, FLuc stim CS 1, FLuc inh counter -2, PPC-1+TRAIL kill 8, C8 TRAIL sens 0 and APP 5'UTR act 30.
`COc1ccc(-c2nsc3c(N4CCCCC4C)ncnc23)cc1` (stereo not given) gave NF-kB expr up 0.19, FLuc stim CS 0.1, FLuc inh counter 91*, PPC-1+TRAIL kill 77*, C8 TRAIL sens 78*, APP 5'UTR act -34 and PPC1 cytotox 79*.
`COc1ccc(OC)c(C(=O)/C=C/c2ccccc2C(F)(F)F)c1` gave NF-kB expr up 1.5, FLuc stim CS 1, FLuc inh counter -1, PPC-1+TRAIL kill -5, C8 TRAIL sens 23, APP 5'UTR act 8 and PPC1 cytotox -2.
COC(=O)C1=COC(OC2OC(CO)C(O)C(O)C2O)C2C(C)CC(=O)C12 (stereo not given) was read as C8 TRAIL sens -11.
Screening NC(=O)c1ccsc1NC(=O)c1ccc(N2CCCC2=O)cc1 returned NF-kB expr up 1.2, FLuc stim CS 0.1, FLuc inh counter 93*, PPC-1+TRAIL kill 77*, C8 TRAIL sens 80*, APP 5'UTR act 175* and PPC1 cytotox 74*.
COc1cccc(NC(=O)Nc2nccc(C)n2)c1 was read as NF-kB expr up 4.1*, FLuc stim CS 0.2, FLuc inh counter 82*, PPC-1+TRAIL kill 56*, C8 TRAIL sens 67*, APP 5'UTR act 109 and PPC1 cytotox 62*.
For CCOC(=O)CSc1ncnc2c1cnn2-c1ccc(C)cc1 the results were NF-kB expr up 1.4, FLuc stim CS 0.9, FLuc inh counter 7, PPC-1+TRAIL kill 28, C8 TRAIL sens 6, APP 5'UTR act -1 and PPC1 cytotox 22.
Screening COC(=O)[C@]12CCCCC=C1N(Cc1ccc(Cl)cc1Cl)C(=O)[C@H](CC(=O)NCCC(C)C)C2 returned C8 TRAIL sens 18.
For O=C(NCc1cccnc1)c1csc([C@@H]2O[C@H](CO)[C@H](O)[C@H](O)[C@H]2O)n1 the results were C8 TRAIL sens -7.
`COc1cc(CNc2ncnc3c2ncn3[C@H]2CN(Cc3cccc4ccccc34)C[C@@H](CO)O2)cc(OC)c1OC` gave C8 TRAIL sens 11.
`CCOc1ccc(CCN2C(=O)C(=O)N([C@@H](Cc3ccccc3)CN3CCC[C@H]3CN3C(=O)C(=O)NC[C@@H]3Cc3ccccc3)C[C@@H]2CC(C)C)cc1` gave C8 TRAIL sens 7.
COc1ccc(N/C=C2\CCc3ccccc3C2=O)cc1 was read as NF-kB expr up 1.8, FLuc stim CS 0.1, FLuc inh counter 92*, PPC-1+TRAIL kill 72*, C8 TRAIL sens 86*, APP 5'UTR act 156* and PPC1 cytotox 72*.
`COc1cccc(N2CCN(c3ncnc4c3[nH]c3ccccc34)CC2C)c1` (stereo not given) gave NF-kB expr up 0.3, FLuc stim CS 1.1, FLuc inh counter -7, PPC-1+TRAIL kill 21 and APP 5'UTR act 0.
`O=S(=O)(NCC[C@@H]1CC[C@H](NS(=O)(=O)c2cccc(F)c2)[C@@H](CO)O1)c1cccc(F)c1` gave C8 TRAIL sens -14.
CC(=O)Nc1cc(C)nn1-c1nc2ccccc2s1 was read as NF-kB expr up 0.4, FLuc stim CS 0.9, FLuc inh counter 14, PPC-1+TRAIL kill 6, C8 TRAIL sens 6 and APP 5'UTR act 73.
Screening Cc1cccc(-n2ncc3c(N(C)C4CCCCC4)ncnc32)c1 returned PPC-1+TRAIL kill 80*, C8 TRAIL sens 88* and PPC1 cytotox 82*.
Screening Nc1sc2c(c1C(=O)NCCc1ccccc1)CCCC2 returned C8 TRAIL sens -1.
Screening Cc1ccc(C(=O)/C=C/Nc2ccc([N+](=O)[O-])cc2Br)cc1 returned NF-kB expr up 0.94, FLuc stim CS 0.6, FLuc inh counter 39, PPC-1+TRAIL kill 28, C8 TRAIL sens 30 and APP 5'UTR act 83.
CCOc1cc(C(=S)N2CCN(C)CC2)ccc1OCC(=O)N1CCOCC1 was read as NF-kB expr up 0.89, FLuc stim CS 1, FLuc inh counter -2, PPC-1+TRAIL kill -6, C8 TRAIL sens -20, APP 5'UTR act -6 and PPC1 cytotox -5.
`CC(C)NC(=O)CN1CCN(C(c2cc3ccccc3o2)c2nnnn2C(C)(C)C)CC1` (stereo not given) gave C8 TRAIL sens -1.
CCc1nc2sc3c(c2c(=O)o1)CCCC3 was read as NF-kB expr up 0.93, FLuc stim CS 1, FLuc inh counter 1, PPC-1+TRAIL kill -15, C8 TRAIL sens -6 and APP 5'UTR act 6.
`CCCC(=O)N1CCC1(C)C(=O)Nc1ccc2c(c1)CCN2C(C)=O` (stereo not given) gave C8 TRAIL sens -11.
Cc1cccc(Nc2nc(-c3ccc(F)cc3)cs2)n1 was read as C8 TRAIL sens 8.
Screening Fc1ccc(CSc2nc3ncccc3[nH]2)cc1 returned NF-kB expr up 1.5, FLuc stim CS 0.6, FLuc inh counter 45, PPC-1+TRAIL kill 31, C8 TRAIL sens 12 and APP 5'UTR act 27.
COc1ccc(OCC(=O)Nc2nc3c(s2)CCCC3)cc1 was read as C8 TRAIL sens 35.
For O=C(/C=C\Nc1cccc(F)c1)c1ccc2c(c1)OCO2 the results were NF-kB expr up 2.3, FLuc stim CS 0.1, FLuc inh counter 90*, PPC-1+TRAIL kill 74*, C8 TRAIL sens 72*, APP 5'UTR act 196* and PPC1 cytotox 71*.
`COc1ccc(/C=C/C2=NN(C)C(=O)CC2)cc1` gave NF-kB expr up 3.4*, FLuc stim CS 0.2, FLuc inh counter 81*, PPC-1+TRAIL kill 53*, C8 TRAIL sens 53*, APP 5'UTR act 149* and PPC1 cytotox 48.
Screening CCc1ccccc1N(CC(=O)O)S(C)(=O)=O returned NF-kB expr up 1.1, FLuc stim CS 1, FLuc inh counter -1, PPC-1+TRAIL kill -14, C8 TRAIL sens 29, APP 5'UTR act -8 and PPC1 cytotox -15.

Screens: PubChem, several laboratories
